Published values pooled from the literature.
Oprm1: Mu-type opioid receptor (Oprm1, Mus musculus, UniProt P42866)
CNR1: Cannabinoid receptor 1 (CNR1, Homo sapiens, UniProt P21554)

SMILES | target | test | conditions | quantity | value
CC(C)[C@H](CN1CCc2ccccc2C1)NC(=O)Cc1c[nH]c2ccccc12 | Oprm1 | ligand displacement, radioligand |  | Ki | 420 nM
c1cncc([C@@H]2CCCN2)c1 | Neuronal acetylcholine receptor; alpha4/beta2 (Rattus norvegicus, UniProt P09483+P12390) | cell-free assay, radioligand |  | Ki | 334 nM
CCCCC/C=C\C/C=C\C/C=C\Cc1ccccc1CCCC(=O)N[C@H](C)CO | CNR1 | β-arrestin recruitment, agonist |  | EC50 | 607 nM
CC[C@H](C)[C@@H](C(=O)N1CCC[C@H]1c1nccs1)N(C)C(=O)[C@H](CC(C)C)N(C)C(=O)[C@H](Cc1ccc(OC)cc1)N(C)C(=O)/C=C(\C)OC | CNR1 | ligand displacement, radioligand |  | IC50 | 16600 nM
CC[C@H](C)[C@H](NC(=O)[C@H](CCC(=O)O)NC(=O)[C@H](C)NC(=O)[C@H](CCCCN)NC(=O)[C@H](CC(C)C)NC(=O)[C@@H](NC(=O)[C@H](CCC(=O)O)NC(=O)[C@@H](NC(=O)[C@H](CCC(=O)O)NC(=O)[C@H](CC(=O)O)NC(=O)[C@H](C)NC(=O)[C@@H](NC(=O)[C@@H](NC(=O)[C@H](C)NC(=O)[C@H](C)NC(=O)CCNC(=O)[C@@H](N)CCCCNC(=O)CCCC[C@@H]1SC[C@@H]2NC(=O)N[C@@H]21)C(C)C)[C@@H](C)O)[C@@H](C)O)C(C)C)C(=O)N[C@@H](CO)C(=O)N[C@@H](CCCCN)C(=O)N[C@@H](C)C(=O)N[C@H](C(=O)N[C@@H](CCCCN)C(=O)N[C@@H](CCC(N)=O)C(=O)N[C@H](C(=O)N[C@@H](CCC(N)=O)C(=O)N[C@@H](CCC(=O)O)C(=O)N[C@@H](CCC(=O)O)C(=O)N[C@@H](CC(=O)O)C(=O)N1CCC[C@H]1C(=O)N[C@@H](CC(N)=O)C(N)=O)C(C)C)C(C)C | Myc proto-oncogene protein (MYC, Homo sapiens, UniProt P01106) | binding, BLI |  | Kd | 4600 nM
CC(C)[C@H](CN1CCc2ccccc2C1)NC(=O)c1cccc(-c2cccc(O)c2)c1 | Oprm1 | ligand displacement, radioligand |  | Ki | 3100 nM
O=C(O)Cn1c(=O)n(Cc2ccc(Br)cc2F)c(=O)c2ccc(Cl)cc21 | Fatty acid-binding protein, intestinal (Homo sapiens, UniProt P12104, T55A) | ligand displacement, fluorescence |  | Kd | 2680 nM
CCOC(=O)c1ccc(OC(=O)CCCCCN=C(N)N)cc1 | Vitamin K-dependent protein C (PROC, Homo sapiens, UniProt P04070) | enzyme activity, inhibitor |  | IC50 | 157 nM
CCCCCn1nc(C(=O)NC(C)(C)c2cccc(C(N)=O)c2)c2ccccc21 | CNR1 | ligand displacement, radioligand | cell membranes | Ki | 250 nM
CCCCCc1ccccc1C/C=C\C/C=C\C/C=C\CCCC(=O)N[C@H](C)CO | CNR1 | β-arrestin recruitment, agonist |  | EC50 | 3440 nM
C[C@@H](O)[C@@H]1NC(=O)CNC(=O)[C@H](Cc2c[nH]cn2)NC(=O)[C@H](Cc2c[nH]c3ccccc23)NC(=O)[C@H](CC(N)=O)NC(=O)CNC(=O)C[C@@H](C(=O)N[C@@H](Cc2c[nH]c3ccccc23)C(=O)N[C@@H](Cc2ccccc2)C(=O)N[C@@H](Cc2ccccc2)C(=O)N[C@@H](CC(N)=O)C(=O)N[C@@H](Cc2ccc(O)cc2)C(=O)N[C@@H](Cc2ccc(O)cc2)C(=O)N[C@@H](Cc2c[nH]c3ccccc23)C(=O)O)NC(=O)[C@@H]2CCCN2C(=O)[C@H](CO)NC1=O | Endothelin-1 receptor (EDNRA, Homo sapiens, UniProt P25101) | ligand displacement, radioligand | cell membranes | IC50 | > 10000 nM
CC(C)(NC(=O)c1nn(Cc2ccc(C#N)cc2)c2ccccc12)c1cccc(C(N)=O)c1 | CNR1 | ligand displacement, radioligand | cell membranes | Ki | 98 nM
COc1cc2c(cc1OC)CN(CCc1ccc(NC(=O)c3cccc4c(=O)c5cccc(OC)c5[nH]c34)cc1)CC2 | Kappa-type opioid receptor (OPRK1, Homo sapiens, UniProt P41145) | cell-free assay |  | Ki | > 10000 nM
CC(C)(NC(=O)c1nn(CCCCC(F)(F)F)c2ccccc12)c1cccc(C(N)=O)c1 | CNR1 | ligand displacement, radioligand | cell membranes | Ki | 210 nM
CCCCC/C=C\[C@H](C)/C=C\C/C=C\Cc1ccccc1CCCC(=O)N[C@H](C)CO | CNR1 | cAMP, agonist |  | EC50 | 1610 nM
CC(C)(C#N)CCCn1nc(C(=O)NC(C)(C)c2cccc(C(N)=O)c2)c2ccccc21 | CNR1 | ligand displacement, radioligand | cell membranes | Ki | 250 nM
COc1cc2c3c(c1OC)-c1c(OC)ccc(Br)c1CC3N(C)CC2 (centres unmarked) | 5-hydroxytryptamine receptor 2A (HTR2A, Homo sapiens, UniProt P28223) | cell-free assay, radioligand |  | Ki | 373 nM
